{"data": "Experimental data from different studies", "target": "Misshapen-like kinase 1 (MINK1, Homo sapiens, UniProt Q8N4C8)", "note": "Compare with care: the assays were run in different laboratories."}
{"Compound": "CCN(CC)CCNC(=O)c1c(C)[nH]c(/C=C2\\C(=O)Nc3ccc(F)cc32)c1C", "assay": "enzyme activity, inhibitor", "setting": "10 µM", "endpoint": "inhibition", "value": "94%"}
{"Compound": "Cn1nc(C(=O)NCc2ccc(C(=O)O)cc2)cc1-c1ccc2[nH]ccc2c1", "assay": "cell-free assay, competition with immobilised ligand", "setting": "0.1 µM", "endpoint": "remaining binding", "value": "95%"}
{"Compound": "CC(C)(O)[C@H]1CC[C@H](Nc2ccc3ncc(-c4cccc(C(F)(F)F)c4)n3n2)CC1", "assay": "enzyme activity, inhibitor", "setting": "1 µM", "endpoint": "remaining activity", "value": "97%"}
{"Compound": "COc1cc(Cl)c(C(=O)N[C@@H](CN[C@H]2CC[C@@H](N)CC2)Cc2ccc(C#N)cc2)cc1-c1ccc(CN[C@H](C)c2ccc(C)cc2)o1", "assay": "enzyme activity, inhibitor", "setting": "1 µM", "endpoint": "remaining activity", "value": "94%"}
{"Compound": "CCCOc1ccc([C@@H]2[C@@H](C(=O)O)[C@H](c3ccc4c(c3)OCO4)CN2CC(=O)Nc2c(CC)cccc2CC)cc1", "assay": "cell-free assay, competition with immobilised ligand", "setting": "1 µM", "endpoint": "remaining binding", "value": "78%"}
{"Compound": "CCN(CC)c1ccc(C2=NNC(=O)CC2C)cc1[N+](=O)[O-] (stereo not drawn)", "assay": "enzyme activity, inhibitor", "setting": "10 µM", "endpoint": "remaining activity", "value": "102%"}
{"Compound": "Cc1ccc(C(=O)NCc2ccsc2)cc1C#Cc1cn(C(C)C)c2ncnc(N)c12", "assay": "enzyme activity, inhibitor", "setting": "1 µM", "endpoint": "activity vs control", "value": "84%"}
{"Compound": "NS(=O)(=O)c1cc(NC(=O)Cc2ccccc2)ccc1Oc1cccc(Cl)c1", "assay": "cell-free assay, competition with immobilised ligand", "setting": "1 µM", "endpoint": "remaining binding", "value": "90%"}
{"Compound": "O=C(Nc1cnn(-c2csc(C(=O)NC3COC3)c2)c1)Nc1ccccc1Cl", "assay": "enzyme activity, inhibitor", "setting": "5 µM", "endpoint": "remaining activity", "value": "79.4%"}
{"Compound": "C[C@H](c1ccnc(Nc2nc3ccc(-c4cc(N(C)C)ncn4)cc3[nH]2)c1)N1CCN(C(=O)CC(F)(F)F)CC1", "assay": "cell-free assay, competition with immobilised ligand", "setting": "0.1 µM", "endpoint": "remaining binding", "value": "94%"}
{"Compound": "CNC(=O)c1cc(Oc2ccc(NC(=O)Nc3ccc(Cl)c(C(F)(F)F)c3)cc2)ccn1", "assay": "enzyme activity, inhibitor", "setting": "0.3 µM", "endpoint": "inhibition", "value": "14%"}
{"Compound": "COc1cc2c(Nc3ccc(Br)cc3F)ncnc2cc1OCC1CCN(C)CC1", "assay": "cell-free assay", "setting": "0.5 µM", "endpoint": "remaining signal", "value": "81.5%"}
{"Compound": "COc1cc(Nc2cnc(C#N)c(O[C@H](C)CN(C)C)n2)ncc1-c1cnn(C)c1", "assay": "enzyme activity, inhibitor, radiometric", "setting": "1 µM", "endpoint": "remaining activity", "value": "90%"}
{"Compound": "COc1cc(-c2cc(-c3ccc(N4CCNCC4)cc3)cnc2N)cc(OC)c1OC", "assay": "enzyme activity, inhibitor", "setting": "1 µM", "endpoint": "inhibition", "value": "89%"}
{"Compound": "Cc1nc(C2CCN(C(=O)c3ccc(OC(F)(F)F)cc3N)CC2)c2ncc(N3CCN(C)CC3)cc2n1", "assay": "cell-free assay, competition with immobilised ligand", "setting": "1 µM", "endpoint": "remaining binding", "value": "93%"}
{"Compound": "CN(C)C1CCN(CC#Cc2nn(C3CCCC3)c3nc(NCc4ccccc4)ncc23)C1 (stereo not drawn)", "assay": "enzyme activity, inhibitor, FRET", "setting": "0.1 µM", "endpoint": "inhibition", "value": "11%"}
{"Compound": "Nc1ncnc2occ(-c3ccc(NC(=O)Nc4cc(C(F)(F)F)ccc4F)cc3)c12", "assay": "cell-free assay, inhibitor", "setting": "20 µM", "endpoint": "remaining signal", "value": "1.5%"}
{"Compound": "Cc1ccc(Nc2nccc(N(C)c3ccc4c(C)n(C)nc4c3)n2)cc1S(N)(=O)=O", "assay": "enzyme activity, inhibitor", "setting": "0.3 µM", "endpoint": "inhibition", "value": "23%"}
{"Compound": "N#CC1(c2ccccn2)CCN(Cc2cc(C(=O)N3CCCC3)c(=O)n3ccccc23)CC1", "assay": "cell-free assay, competition with immobilised ligand", "setting": "1 µM", "endpoint": "remaining binding", "value": "89%"}
{"Compound": "COc1cc2ncnc(Nc3ccc(Oc4ccccc4)cc3C)c2cc1OC", "assay": "enzyme activity, inhibitor", "setting": "1 µM", "endpoint": "inhibition", "value": "7%"}
{"Compound": "CCCOc1ccc(OC)c(F)c1C(=O)c1ccc(C(=O)N[C@@H]2CNC[C@H]2NC(=O)c2ccc3[nH]ncc3c2)cc1", "assay": "enzyme activity, inhibitor", "setting": "10 µM", "endpoint": "remaining activity", "value": "96%"}
{"Compound": "CC(C)(C)c1nc(-c2cccc(NS(=O)(=O)c3c(F)cccc3F)c2F)c(-c2ccnc(N)n2)s1", "assay": "enzyme activity, inhibitor, radiometric", "setting": "1 µM", "endpoint": "remaining activity", "value": "100%"}
{"Compound": "O=C(N1CCS(=O)(=O)CC1)N1C[C@H](c2ccc(OC(F)(F)F)cc2)C[C@H](c2nc(C3CC3)no2)C1", "assay": "cell-free assay, competition with immobilised ligand", "setting": "1 µM", "endpoint": "remaining binding", "value": "99%"}
{"Compound": "COc1ccc(COc2ccc(Cc3cnc(N)nc3N)cc2OC)cc1", "assay": "cell-free assay", "setting": "0.5 µM", "endpoint": "remaining signal", "value": "86.5%"}
{"Compound": "Cc1noc([C@H]2C[C@@H](c3ccc(C(F)(F)F)cc3)CN(C(=O)N3CCS(=O)(=O)C3)C2)n1", "assay": "cell-free assay, competition with immobilised ligand", "setting": "1 µM", "endpoint": "remaining binding", "value": "100%"}
{"Compound": "CS(=O)(=O)CCNCc1ccc(-c2ccc3ncnc(Nc4ccc(OCc5cccc(F)c5)c(Cl)c4)c3c2)o1", "assay": "cell-free assay", "setting": "0.5 µM", "endpoint": "remaining signal", "value": "111%"}
{"Compound": "Cn1c(=O)n(-c2ccc(C(C)(C)C#N)cc2)c2c3cc(-c4cnc5ccccc5c4)ccc3ncc21", "assay": "enzyme activity, inhibitor", "setting": "10 µM", "endpoint": "remaining activity", "value": "75%"}
{"Compound": "FC(F)(F)Oc1cccc(-c2cnc3ccc(-c4ccncc4)nn23)c1", "assay": "enzyme activity, inhibitor, radiometric", "setting": "1 µM", "endpoint": "activity vs control", "value": "58%"}
{"Compound": "CN1CC(Oc2cnc(C#N)cc2-c2ccn3nc(NC(=O)C4CC4)cc3c2)C1", "assay": "enzyme activity, inhibitor", "setting": "1 µM", "endpoint": "inhibition", "value": "13%"}
{"Compound": "Cc1ccc(C(=O)Nc2ccc(CN3CCN(C)CC3)c(C(F)(F)F)c2)cc1C#Cc1cnc2cccnn12", "assay": "enzyme activity, inhibitor", "setting": "23.5 nM", "endpoint": "remaining activity", "value": "45%"}
